In ChEMBL document CHEMBL3091366, “New 5-Aryl-1H-imidazoles display in vitro antitumor activity against apoptosis-resistant cancer models, including melanomas, through mitochondrial targeting” (J Med Chem, 2013):

How the values were obtained:
Format in all cases: functional, cell-based
SK-MEL-28 = assay: Cytotoxicity against apoptotic-resistant human SK-MEL-28 cells assessed as growth inhibition after 72 hrs by MTT-based colorimetric assay; details: Homo sapiens, SK-MEL-28, 72 h
Method in brief: (§1)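 MTT colorimetric assay, 72 h exposure to the fumarate salt. Read-out is reduction of MTT to formazan by living cells. IC50 is the concentration that reduces the whole cell population by 50%. Six replicates per condition. Where compounds were not tested on every line, apoptosis-sensitive lines were PC3, MCF-7, LoVo and B16F10, and apoptosis-resistant lines were U373, T98G, A549 and SK-MEL-28.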

B16-F10 = assay: Cytotoxicity against apoptotic-sensitive mouse B16F10 cells assessed as growth inhibition after 72 hrs by MTT-based colorimetric assay; details: B16-F10, 72 h; method in brief: as §1
MCF7 = assay: Cytotoxicity against apoptotic-sensitive human MCF7 cells assessed as growth inhibition after 72 hrs by MTT-based colorimetric assay; details: Homo sapiens, MCF7, 72 h; method in brief: as §1
A549 = assay: Cytotoxicity against apoptotic-resistant human A549 cells assessed as growth inhibition after 72 hrs by MTT-based colorimetric assay; details: Homo sapiens, A549, 72 h; method in brief: as §1
T98G = assay: Cytotoxicity against apoptotic-resistant human T98G cells assessed as growth inhibition after 72 hrs by MTT-based colorimetric assay; details: Homo sapiens, T98G, 72 h; method in brief: as §1
LoVo = assay: Cytotoxicity against apoptotic-sensitive human LoVo cells assessed as growth inhibition after 72 hrs by MTT-based colorimetric assay; details: Homo sapiens, LoVo, 72 h; method in brief: as §1
PC-3 = assay: Cytotoxicity against apoptotic-sensitive human PC3 cells assessed as growth inhibition after 72 hrs by MTT-based colorimetric assay; details: Homo sapiens, PC-3, 72 h; method in brief: as §1

Molecule `Cn1c2cnc1OCC/C=C\CCCCOc1ccccc1-2` has an IC50 (SK-MEL-28) of 85 µM, an IC50 (B16-F10) of 70 µM and an IC50 (MCF7) of 63 µM. It also gave an IC50 (A549) of 74 µM, an IC50 (T98G) of 100 µM and an IC50 (LoVo) of 40 µM. The IC50 (PC-3) was 62 µM.

`C=CCCCCOc1ncc(-c2cc(C(C)C)ccc2OC)n1C` was tested, and the IC50 (SK-MEL-28) was 3 µM, the IC50 (B16-F10) was 7 µM and the IC50 (MCF7) was 18 µM. For the same molecule, the IC50 (A549) was 4 µM, the IC50 (T98G) was 6 µM and the IC50 (LoVo) was 3 µM. It also gave an IC50 (PC-3) of 9 µM.

Molecule `C=CCCCCOc1nccn1C` has an IC50 (SK-MEL-28) greater than 100 µM, an IC50 (B16-F10) of 51 µM and an IC50 (MCF7) greater than 100 µM. It also gave an IC50 (A549) greater than 100 µM, an IC50 (T98G) greater than 100 µM and an IC50 (LoVo) greater than 100 µM. It also gave an IC50 (PC-3) greater than 100 µM.

`CCCCOc1ncc(-c2ccccc2OC)n1C` showed an IC50 (SK-MEL-28) of 82 µM, an IC50 (B16-F10) of 71 µM and an IC50 (MCF7) of 55 µM. It also gave an IC50 (A549) of 87 µM, an IC50 (T98G) of 96 µM and an IC50 (LoVo) of 39 µM. The IC50 (PC-3) was 71 µM.

`CCCCCCOc1ncc(-c2ccccc2OC)n1C` was tested, and the IC50 (SK-MEL-28) was 43 µM, the IC50 (B16-F10) was 38 µM and the IC50 (MCF7) was 27 µM. The IC50 (A549) was 37 µM, the IC50 (T98G) was 58 µM and the IC50 (LoVo) was 27 µM. The IC50 (PC-3) was 33 µM.

`C=CCCCCOc1ncc(-c2cc(Cl)ccc2OC)n1C` gave an IC50 (SK-MEL-28) of 28 µM, an IC50 (B16-F10) of 29 µM and an IC50 (MCF7) of 25 µM. The IC50 (A549) was 34 µM, the IC50 (T98G) was 48 µM and the IC50 (LoVo) was 28 µM. The IC50 (PC-3) was 32 µM.

With `COc1ccccc1-c1cnc(OCCCc2ccccc2)n1C` the IC50 (SK-MEL-28) was 4 µM, the IC50 (B16-F10) was 7 µM and the IC50 (MCF7) was 3 µM. It also gave an IC50 (A549) of 3 µM, an IC50 (T98G) of 3 µM and an IC50 (LoVo) of 3 µM. It also gave an IC50 (PC-3) of 27 µM.

`C=CCCCCOc1nc(-c2ccccc2OC)cn1C` was tested, and the IC50 (SK-MEL-28) was greater than 100 µM, the IC50 (B16-F10) was 69 µM and the IC50 (MCF7) was 77 µM. It also gave an IC50 (A549) of 91 µM, an IC50 (T98G) greater than 100 µM and an IC50 (LoVo) of 81 µM. The IC50 (PC-3) was 86 µM.

Work on `C=CCCCCOc1ncc(-c2cc(F)c(F)cc2OC)n1C` yielded an IC50 (SK-MEL-28) of 40 µM, an IC50 (B16-F10) of 43 µM and an IC50 (MCF7) of 32 µM. For the same molecule, the IC50 (A549) was 43 µM, the IC50 (T98G) was 53 µM and the IC50 (LoVo) was 36 µM. It also gave an IC50 (PC-3) of 40 µM.
